The source of these data is ChEMBL document CHEMBL3244277, “Study of trans-cyclopropylbis (diketopiperazine) and chelating agents related to ICRF 159. Cytotoxicity, mutagenicity, and effects on scheduled and unscheduled DNA synthesis” (J Med Chem, 1977).

Data set [1] has as its system V79-4. The data set is described as follows: Inhibition of scheduled DNA synthesis in chinese hamster V79-4 cells assessed as DNA synthesis at 10^-4 M measured at 10 hrs by [3H]thymidine uptake /autoradiography (reference value: 83.3 %). Also on record: scale not given: the % may be the effect or the level left. Type of data set: functional, Cricetulus griseus.
Data set [2] can be described thus: Cytotoxicity against chinese hamster V79-4 cells assessed as survival using 5 x 10^5 cells per plate at 10^-4 M after 24 hrs. The class given is cell-based, Cricetulus griseus. Conditions: read-out: Survival. In a few lines:
(§1)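 Chinese hamster V-79A cells were seeded in 100-mm dishes, allowed to attach for 2 h, then exposed for 24 h to drug diluted from PBS stocks into Eagle's MEM with 15% fetal calf serum. Cells were rinsed twice in Hank's salt solution and grown drug-free for 7 days at 37 °C in 5% CO2. Colonies were stained with hematoxylin/eosin and counted; each value is the mean of eight plates.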

Data set [3] deals with V79-4. The data set is described as follows: Induction of unscheduled DNA synthesis in chinese hamster V79-4 cells assessed as DNA synthesis at 10^-4 to 10^-5 M measured at 0 to 5 hrs by [3H]thymidine uptake /autoradiography in presence of 2 x 10^-3 M hydroxyurea. The following applies: Cricetulus griseus.
The test system of data set [4] is V79-4. The data set is described as follows: Mutagenicity in chinese hamster V79-4 cells assessed as mutation frequency measured per 5 x 10^5 cells per plate at 10^-4 M after 24 hrs relative to control. The class given is toxicity, cell-based, Cricetulus griseus. The following applies: v79-4, 24 h, 100 µM. In a few lines:
(§2)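 V-79A cells plated at 5×10⁵ or 1×10⁵ per dish in MEM + 5% FCS and allowed 2 h to attach. Exposed 24 h at 37 °C to 10⁻³–10⁻⁵ M drug or none, washed in PBS, then grown 12 days in MEM + 10% FCS with 10⁻³ M ouabain. Resistant colonies were counted after hematoxylin/eosin staining, averaging 20 plates, and expressed per 5×10⁵ cells.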

Data set [5] can be described thus: Cytotoxicity against chinese hamster V79-4 cells assessed as survival using 5 x 10^5 cells per plate at […] after 24 hrs. Type of data set: cell-based, Cricetulus griseus. The following applies: read-out: Survival.
Data set [6] relates to V79-4. Kind of data set: Mutagenicity in chinese hamster V79-4 cells assessed as mutation frequency measured per 1 x 10^5 cells per plate at 10^-4 M after 24 hrs relative to control. Type of data set: toxicity, cell-based, Cricetulus griseus. The following applies: v79-4, 24 h, 100 µM.
The nature of data set [7]: Cytotoxicity against chinese hamster V79-4 cells assessed as survival using 5 x 10^5 cells per plate at 10^-3 M after 24 hrs. The class given is cell-based, Cricetulus griseus. Conditions: read-out: Survival. In a few lines:
as §1

Data set [8] deals with V79-4. The data set is described as follows: Induction of unscheduled DNA synthesis in chinese hamster V79-4 cells assessed as DNA synthesis at 10^-3 M measured at 8 hrs by [3H]thymidine uptake /autoradiography in presence of 2 x 10^-3 M hydroxyurea. Conditions: Cricetulus griseus, v79-4, 8 h, 1000 µM.
Data set [9] relates to V79-4. The data set is described as follows: Inhibition of scheduled DNA synthesis in chinese hamster V79-4 cells assessed as DNA synthesis at 10^-3 M measured at 10 hrs by [3H]thymidine uptake /autoradiography (reference value: 83.3 %). Type of data set: functional, Cricetulus griseus. Also on record: scale not given: the % may be the effect or the level left.
The nature of data set [10]: Cytotoxicity against chinese hamster V79-4 cells assessed as survival using 1 x 10^5 cells per plate at 10^-3 M after 24 hrs. Type of data set: cell-based, Cricetulus griseus. Conditions: read-out: Survival. The procedure, abridged: as §1
Data set [11] can be described thus: Cytotoxicity against chinese hamster V79-4 cells assessed as survival using 1 x 10^5 cells per plate at […] after 24 hrs. The following applies: read-out: Survival. The class given is cell-based, Cricetulus griseus.
The subject of data set [12] is V79-4. Kind of data set: Mutagenicity in chinese hamster V79-4 cells assessed as mutation frequency measured per 5 x 10^5 cells per plate at 10^-5 M after 24 hrs relative to control. The following applies: v79-4, 24 h, 10 µM. Type of data set: toxicity, cell-based, Cricetulus griseus. The procedure, abridged: as §2
Data set [13] deals with V79-4. Kind of data set: Inhibition of scheduled DNA synthesis in chinese hamster V79-4 cells assessed as DNA synthesis at 10^-5 M measured at 10 hrs by [3H]thymidine uptake /autoradiography (reference value: 83.3 %). Type of data set: functional, Cricetulus griseus. On the set-up: scale not given: the % may be the effect or the level left.
Data set [14] can be described thus: Cytotoxicity against chinese hamster V79-4 cells assessed as survival using 1 x 10^5 cells per plate at 10^-4 M after 24 hrs. Type of data set: cell-based, Cricetulus griseus. Conditions: read-out: Survival. In a few lines: as §1
Data set [15] relates to V79-4. The data set is described as follows: Inhibition of scheduled DNA synthesis in chinese hamster V79-4 cells assessed as DNA synthesis at 10^-3 M measured at 10 hrs by [3H]thymidine uptake /autoradiography (reference value: 85.2 %). The class given is functional, Cricetulus griseus. Also on record: scale not given: the % may be the effect or the level left.
Data set [16] relates to V79-4. Kind of data set: Induction of unscheduled DNA synthesis in chinese hamster V79-4 cells assessed as DNA synthesis at 10^-3 to 10^-5 M measured at 0 to 8 hrs by [3H]thymidine uptake /autoradiography in presence of 2 x 10^-3 M hydroxyurea. Conditions: Cricetulus griseus.
In data set [17] the test system is V79-4. Kind of data set: Inhibition of scheduled DNA synthesis in chinese hamster V79-4 cells assessed as DNA synthesis at 10^-5 M measured at 10 hrs by [3H]thymidine uptake /autoradiography (reference value: 85.2 %). The class given is functional, Cricetulus griseus. On the set-up: scale not given: the % may be the effect or the level left.
The test system of data set [18] is V79-4. The data set is described as follows: Inhibition of scheduled DNA synthesis in chinese hamster V79-4 cells assessed as DNA synthesis at 10^-4 M measured at 10 hrs by [3H]thymidine uptake /autoradiography (reference value: 85.2 %). Type of data set: functional, Cricetulus griseus. On the set-up: scale not given: the % may be the effect or the level left.

Data set [19] concerns V79-4. Kind of data set: Inhibition of scheduled DNA synthesis in chinese hamster V79-4 cells assessed as DNA synthesis at 10^-3 M measured at 10 hrs by [3H]thymidine uptake /autoradiography (reference value: 81.7 %). The class given is functional, Cricetulus griseus. On the set-up: scale not given: the % may be the effect or the level left.
Data set [20] relates to V79-4. Kind of data set: Inhibition of scheduled DNA synthesis in chinese hamster V79-4 cells assessed as DNA synthesis at 10^-5 M measured at 10 hrs by [3H]thymidine uptake /autoradiography (reference value: 81.7 %). Type of data set: functional, Cricetulus griseus. Also on record: scale not given: the % may be the effect or the level left.
Data set [21] relates to V79-4. Kind of data set: Inhibition of scheduled DNA synthesis in chinese hamster V79-4 cells assessed as DNA synthesis at 10^-4 M measured at 10 hrs by [3H]thymidine uptake /autoradiography (reference value: 81.7 %). The class given is functional, Cricetulus griseus. Also on record: scale not given: the % may be the effect or the level left.
The subject of data set [22] is V79-4. Kind of data set: Induction of unscheduled DNA synthesis in chinese hamster V79-4 cells assessed as DNA synthesis at 10^-3 to 10^-5 M measured at 8 hrs by [3H]thymidine uptake /autoradiography in presence of 2 x 10^-3 M hydroxyurea. Conditions: Cricetulus griseus, v79-4, 8 h.

The structures appear in SMILES notation.

As to `O=C1CN([C@H]2C[C@@H]2N2CC(=O)NC(=O)C2)CC(=O)N1` (relative stereo), the Activity in the data set on V79-4 [1] is reported as 78.3%; in the data set with V79-4 [3] it was “Non-toxic”; with V79-4 [4], “Non-toxic”; with V79-4 [6] it was “Non-toxic”; in the data set with V79-4 [8] it was “Toxic”; with V79-4 [9], 76.3%. Besides, the Activity entry is recorded as “Non-toxic” in the data set with V79-4 [12] and 82.2% with V79-4 [13]. For the same compound, the viability at 24 h, 100 µM in data set [2] and in data set [14] was 50% in each case. Moreover, the viability at 24 h, 10 µM in data set [5] and in data set [11] was 70% throughout. The viability at 24 h, 1000 µM in [7] and in [10] was 30% throughout.
In the case of `O=C(O)CN(CC(=O)O)[C@@H]1C[C@H]1N(CC(=O)O)CC(=O)O` (relative stereo), in [2], the viability at 24 h, 100 µM was 0.6%. Further, the Activity is given as 7.3% in the data set with V79-4 [15], “Toxic” in the data set on V79-4 [16], 83.8% in the data set on V79-4 [17] and 75.5% with V79-4 [18]. The viability at 24 h, 10 µM in data set [5] and in data set [11] was 10% in each case. The viability at 24 h, 1000 µM in [7] was determined as 0.04%.
For `COC(=O)CN(CC(=O)OC)[C@@H]1C[C@H]1N(CC(=O)OC)CC(=O)OC` (relative stereo), the viability at 24 h, 100 µM in [2] and in data set [14] was 2% in each case. The viability at 24 h, 10 µM in data set [5] and in data set [11] was 90% in each case. Also, the viability at 24 h, 1000 µM in data set [7] and in data set [10] was 0.02% throughout.
For the compound `CC(CN(CC(=O)O)CC(=O)O)N(CC(=O)O)CC(=O)O` (centres undefined), the viability at 24 h, 100 µM in data set [2] and in [14] was 85% in each case. The Activity result with V79-4 [3] is on record as “Non-toxic”; in the data set on V79-4 [19], 61.1%; in the data set on V79-4 [20], 69.2%; in the data set on V79-4 [21] it was 64.7%; with V79-4 [8], “Toxic”; in the data set with V79-4 [22], “Toxic”. For the same compound, the viability at 24 h, 10 µM in data set [5] and in data set [11] was 94% throughout. Moreover, the viability at 24 h, 1000 µM in data set [7] was determined as 1%.
